For four compounds, IC50 and EC50 results are on record in ChEMBL document CHEMBL1759857, “Synthesis and evaluation of isatin analogs as caspase-3 inhibitors: introduction of a hydrophilic group increases potency in a whole cell assay” (Bioorg Med Chem Lett, 2011).

The first assay addresses T1, Caspase-1 (Homo sapiens, UniProt P29466).
T1 sequence (P29466 whole entry): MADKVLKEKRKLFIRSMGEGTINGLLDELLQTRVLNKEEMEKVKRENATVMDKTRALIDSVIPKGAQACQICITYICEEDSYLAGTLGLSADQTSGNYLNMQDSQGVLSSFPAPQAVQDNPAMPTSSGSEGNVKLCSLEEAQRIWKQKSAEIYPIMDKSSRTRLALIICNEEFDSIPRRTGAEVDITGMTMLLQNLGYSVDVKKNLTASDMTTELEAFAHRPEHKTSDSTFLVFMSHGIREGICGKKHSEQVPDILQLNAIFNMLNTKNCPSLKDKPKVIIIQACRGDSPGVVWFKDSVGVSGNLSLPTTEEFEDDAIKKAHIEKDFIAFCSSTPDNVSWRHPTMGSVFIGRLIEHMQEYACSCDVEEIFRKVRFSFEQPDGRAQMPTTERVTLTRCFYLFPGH
The assay is described as follows: Inhibition of caspase 1 by fluorometric assay. The method, boiled down:
(§1)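 Recombinant caspases were tested in a standard fluorometric enzyme assay. IC50 is reported as mean ± SD of at least three independent assays.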
The IC50 is the midpoint of a concentration-inhibition curve. Read a high IC50 as a need for much substance. Regarding `O=C1C(=O)N(Cc2ccc(OCCOCCF)cc2)c2ccc(S(=O)(=O)N3CCC[C@H]3COc3ccccc3)cc21`, the IC50 was over 25 µM.
`O=C1C(=O)N(Cc2cn(CCF)nn2)c2ccc(S(=O)(=O)N3CC[C@H]3COc3ccccc3)cc21` yielded an IC50 of over 20 µM.
Compound `O=C1C(=O)N(Cc2ccc(OCCF)cc2)c2ccc(S(=O)(=O)N3CCC[C@H]3COc3cccnc3)cc21` returned an IC50 of over 20 µM.
On the same count and under the same terms, under `O=C1C(=O)N(Cc2cn(CCF)nn2)c2ccc(S(=O)(=O)N3CCC[C@H]3COc3ccccc3)cc21` stands over 20 µM.

Another assay addresses T2, Caspase-3 (Homo sapiens, UniProt P42574).
T2 sequence (P42574 whole entry): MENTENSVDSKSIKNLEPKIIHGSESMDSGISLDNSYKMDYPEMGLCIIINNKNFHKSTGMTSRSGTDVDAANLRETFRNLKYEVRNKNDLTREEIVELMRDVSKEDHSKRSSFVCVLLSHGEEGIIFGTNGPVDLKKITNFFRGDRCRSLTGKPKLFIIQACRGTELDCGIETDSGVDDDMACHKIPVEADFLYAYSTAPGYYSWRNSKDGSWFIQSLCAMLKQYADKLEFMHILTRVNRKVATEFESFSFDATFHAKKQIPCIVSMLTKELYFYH
The assay is described as follows: Inhibition of staurosporine induced activation of caspase 3 activation in human Hela cells assessed as hydrolysis of Z-DEVD-R110 substrate by microplate fluorescence assay. It is filed as cell-based. In a few lines:
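HeLa cells were seeded at 1-2×10^4 per well and left to adhere overnight at 37°C in 5% CO2. […] A homogeneous caspase-3/7 kit with cell-permeable Z-DEVD-R110 was then used, reading fluorescence at ex 485/em 535 nm. EC50 was taken from dose-response curves, as mean ± SD of ≥3 independent experiments.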
By EC50 is commonly meant the concentration that produces a half-maximal response. As for `O=C1C(=O)N(Cc2ccc(OCCOCCF)cc2)c2ccc(S(=O)(=O)N3CCC[C@H]3COc3ccccc3)cc21`, the EC50 turned out to be 1.69 µM.
On the same count and under the same terms, the value for `O=C1C(=O)N(Cc2cn(CCF)nn2)c2ccc(S(=O)(=O)N3CC[C@H]3COc3ccccc3)cc21` was 0.8 µM; that for `O=C1C(=O)N(Cc2ccc(OCCF)cc2)c2ccc(S(=O)(=O)N3CCC[C@H]3COc3cccnc3)cc21` was 0.39 µM; that for `O=C1C(=O)N(Cc2cn(CCF)nn2)c2ccc(S(=O)(=O)N3CCC[C@H]3COc3ccccc3)cc21` was 0.93 µM.

Another assay deals with T3, Caspase-6 (Homo sapiens, UniProt P55212).
T3 sequence (P55212 whole entry): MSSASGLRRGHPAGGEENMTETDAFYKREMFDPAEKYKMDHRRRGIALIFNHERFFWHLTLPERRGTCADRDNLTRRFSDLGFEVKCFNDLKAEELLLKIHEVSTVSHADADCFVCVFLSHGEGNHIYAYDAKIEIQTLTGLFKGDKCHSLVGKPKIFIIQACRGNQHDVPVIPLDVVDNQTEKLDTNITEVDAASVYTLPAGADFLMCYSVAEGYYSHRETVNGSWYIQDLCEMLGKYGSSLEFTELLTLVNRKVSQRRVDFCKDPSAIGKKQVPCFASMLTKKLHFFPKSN
The assay is described as follows: Inhibition of caspase 6 by fluorometric assay. The method, boiled down: as §1
On to `O=C1C(=O)N(Cc2ccc(OCCOCCF)cc2)c2ccc(S(=O)(=O)N3CCC[C@H]3COc3ccccc3)cc21`, for which the IC50 was over 10 µM.
For the compound `O=C1C(=O)N(Cc2cn(CCF)nn2)c2ccc(S(=O)(=O)N3CC[C@H]3COc3ccccc3)cc21`, inhibition was half-maximal at 6.95 µM (IC50).
`O=C1C(=O)N(Cc2ccc(OCCF)cc2)c2ccc(S(=O)(=O)N3CCC[C@H]3COc3cccnc3)cc21` returned an IC50 of 6.9 µM.
Consider `O=C1C(=O)N(Cc2cn(CCF)nn2)c2ccc(S(=O)(=O)N3CCC[C@H]3COc3ccccc3)cc21`, for which half-maximal inhibition (IC50) required 9.97 µM.

In another assay the target is Caspase-8 (Homo sapiens, UniProt Q14790). Put plainly: Inhibition of caspase 8 by fluorometric assay. In a few lines: as §1
Sequence of Caspase-8 (Q14790 217-374 limits assumed): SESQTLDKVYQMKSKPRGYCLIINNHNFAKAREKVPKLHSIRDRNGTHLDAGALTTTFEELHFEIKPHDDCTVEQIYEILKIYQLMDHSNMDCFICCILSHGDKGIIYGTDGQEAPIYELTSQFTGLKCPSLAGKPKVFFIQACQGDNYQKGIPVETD
Sequence of Caspase-8 (Q14790 385-479 limits assumed): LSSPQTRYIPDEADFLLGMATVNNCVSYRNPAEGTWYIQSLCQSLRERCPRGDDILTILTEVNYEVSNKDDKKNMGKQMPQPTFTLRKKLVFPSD
In the case of `O=C1C(=O)N(Cc2ccc(OCCOCCF)cc2)c2ccc(S(=O)(=O)N3CCC[C@H]3COc3ccccc3)cc21`, the IC50 is over 50 µM.
Compound `O=C1C(=O)N(Cc2cn(CCF)nn2)c2ccc(S(=O)(=O)N3CC[C@H]3COc3ccccc3)cc21` registered an IC50 of over 50 µM.
In turn, `O=C1C(=O)N(Cc2ccc(OCCF)cc2)c2ccc(S(=O)(=O)N3CCC[C@H]3COc3cccnc3)cc21` yielded a concentration for half-maximal inhibition (IC50) of over 50 µM.
The compound `O=C1C(=O)N(Cc2cn(CCF)nn2)c2ccc(S(=O)(=O)N3CCC[C@H]3COc3ccccc3)cc21` had a half-inhibitory concentration (IC50) of over 50 µM.

The target in a further assay is T2, Caspase-3. Put plainly: Inhibition of human caspase 3 by fluorometric assay. The method, boiled down: as §1
Compound `O=C1C(=O)N(Cc2ccc(OCCOCCF)cc2)c2ccc(S(=O)(=O)N3CCC[C@H]3COc3ccccc3)cc21` came in with an IC50 of 0.0109 µM.
In turn, `O=C1C(=O)N(Cc2cn(CCF)nn2)c2ccc(S(=O)(=O)N3CC[C@H]3COc3ccccc3)cc21` gave an IC50 of 0.011 µM.
In turn, `O=C1C(=O)N(Cc2ccc(OCCF)cc2)c2ccc(S(=O)(=O)N3CCC[C@H]3COc3cccnc3)cc21` came in with an IC50 of 0.0031 µM.
As to `O=C1C(=O)N(Cc2cn(CCF)nn2)c2ccc(S(=O)(=O)N3CCC[C@H]3COc3ccccc3)cc21`, the IC50 was found to be 0.0122 µM.

The next assay addresses T4, Caspase-7 (Homo sapiens, UniProt P55210).
T4 sequence (P55210 whole entry): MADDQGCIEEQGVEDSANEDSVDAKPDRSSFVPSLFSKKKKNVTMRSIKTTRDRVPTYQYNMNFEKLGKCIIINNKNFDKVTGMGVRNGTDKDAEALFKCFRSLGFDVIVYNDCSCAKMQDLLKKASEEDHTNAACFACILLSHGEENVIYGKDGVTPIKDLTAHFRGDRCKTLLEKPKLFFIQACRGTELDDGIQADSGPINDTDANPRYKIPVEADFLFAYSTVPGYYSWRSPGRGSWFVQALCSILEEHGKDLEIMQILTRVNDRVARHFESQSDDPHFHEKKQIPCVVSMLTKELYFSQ
Put plainly: Inhibition of caspase 7 by fluorometric assay.
As to `O=C1C(=O)N(Cc2ccc(OCCOCCF)cc2)c2ccc(S(=O)(=O)N3CCC[C@H]3COc3ccccc3)cc21`, it took 0.0119 µM to reach half-maximal inhibition (IC50).
The compound `O=C1C(=O)N(Cc2cn(CCF)nn2)c2ccc(S(=O)(=O)N3CC[C@H]3COc3ccccc3)cc21` displayed an IC50 of 0.018 µM.
Same read-out and setting: the value for `O=C1C(=O)N(Cc2ccc(OCCF)cc2)c2ccc(S(=O)(=O)N3CCC[C@H]3COc3cccnc3)cc21` was 0.0113 µM; that for `O=C1C(=O)N(Cc2cn(CCF)nn2)c2ccc(S(=O)(=O)N3CCC[C@H]3COc3ccccc3)cc21` was 0.0124 µM.
